Bioassay records: PubChem BioAssay, several laboratories
PKD1 inh = inhibitors of human PKD1 kinase, biochemical, fluorescence polarization; Serine/threonine-protein kinase D1 (Homo sapiens), Q15139; PKD1 kinase fluorescence polarization assay; inhibition, % (test concentration not listed); 0.056% of 200,000 active; AID 797, 2007; in the data active means inhibition above about 50%
FLuc act counter = FLuc activators, initial screening, artefact control for FLuc-dependent activation tests, biochemical, ATPlite luminescence; ATPlite luciferase biochemical, 10 min; 0 = ATP-free wells, 1 = DMSO control; 200,000 tested, under 10 active; AID 1027, 2008; activation factor at 10 µM; Luciferin 4-monooxygenase (Photinus pyralis), P08659;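 active means luciferase activation factor, scaled between plate controls, of at least 2 with compound at 10 µM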
Target sequence (P08659 whole entry, looked up): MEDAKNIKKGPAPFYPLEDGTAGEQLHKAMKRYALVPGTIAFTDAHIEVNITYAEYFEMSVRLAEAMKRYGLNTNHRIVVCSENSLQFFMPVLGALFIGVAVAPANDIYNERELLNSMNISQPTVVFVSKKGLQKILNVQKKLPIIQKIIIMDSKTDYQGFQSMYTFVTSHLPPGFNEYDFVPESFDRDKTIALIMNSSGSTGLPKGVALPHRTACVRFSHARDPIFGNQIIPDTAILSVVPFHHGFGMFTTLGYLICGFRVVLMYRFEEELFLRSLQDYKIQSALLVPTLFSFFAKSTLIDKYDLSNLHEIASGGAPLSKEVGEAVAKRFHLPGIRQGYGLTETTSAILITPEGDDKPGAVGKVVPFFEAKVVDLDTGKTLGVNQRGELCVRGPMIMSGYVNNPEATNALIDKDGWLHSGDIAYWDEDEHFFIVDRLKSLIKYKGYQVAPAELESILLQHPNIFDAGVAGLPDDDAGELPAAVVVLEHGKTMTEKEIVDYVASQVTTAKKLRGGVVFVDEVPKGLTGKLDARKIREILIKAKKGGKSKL
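assay system = Luciferase/luciferin detection reagent, cell-free biochemical luciferase assay | also added = ATP substrate | times = 10 min post-reagent at room temperature | measured by = luminescence from luciferase reaction | measure = luciferase activation, seen as luminescence increase over controls | benchmarks = low control with PBS replacing ATP, high control enzyme plus ATP without compound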
FLuc inhib CS = firefly luciferase enzyme inhibitors, primary screen, artefact control for luciferase-based inhibitor screens, biochemical, luminescence, ATPLite; inhibition, % at 10 µM; Luciferin 4-monooxygenase (Photinus pyralis), P08659; AID 1006, 2008; 1.5% of 200,000 active; 10 min;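 active means inhibition above about 50% when tested at 10 µM, limit read from the data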
PPC-1+TRAIL kill = compounds killing PPC-1 cancer cells with TRAIL present, primary screen, TRAIL potentiator project, ATPLite luminescence, uHTS | AID 1443, 2008 | 0.41% of 220,000 active | PPC-1 cells + TRAIL, ATPLite viability luminescence | cell killing (% activity), % at 4 µM or 5 µM;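 active means cell killing above 50% in the first pass at 4 µM, then a duplicate retest at 5 µM averaging 50% or more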;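 further: plate controls were cells with TRAIL plus DMSO for no effect and medium-only wells lacking cells for full effect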
C8 TRAIL sens = viability loss with TRAIL in NB7+C8 cells, primary screen, TRAIL sensitizer project, cell-based, ATPlite luminescence | 1% of 360,000 active | inhibition (viability loss, TRAIL sensitization), % at 10 µM;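 active means compounds causing at least 50% loss of cell viability in the single-dose screen, relative to plate controls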
Wee1 stabilizer = Wee1 degradation inhibitors, primary screen, cell-based, HeLa, Wee1K328M-luciferase, luminescence. reporter increase, % at 5 µM. AID 1321, 2008. 1.2% of 220,000 active. HeLa Luc-Wee1K328M stability; 100% = proteasome inhibitor MG132 effect. Wee1-like protein kinase (Homo sapiens), P30291;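 active means activation above the mean of all tested compounds plus 3 SD, set per screening run, cut at about 8.8% in these data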;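 further: cells exposed to compound for 20 h before luminescence read; 0% = DMSO alone and 100% = MG132 at 30 µM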
PPC-1 tox = cytotoxicity in PPC-1 cells, confirmation, cytotoxicity control for TRAIL apoptosis potentiator project, cell-based, ATP content luminescence; cytotoxicity, % at 5 µM; AID 1447, 2008; shares compounds with PPC-1+TRAIL kill; 50% of 1,200 active; PPC-1 viability, ATPlite luminescence, overnight;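 active means reconfirmed compounds whose average cytotoxicity reaches 50% or more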;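 further: 0% = DMSO-treated cells and 100% = wells holding medium but no cells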
Numbers without * were called inactive. The list is not random: actives were taken first. Their share in the collection is about 2.2%.

Screening CCCCn1c(N)c(N(Cc2ccccc2OC)C(=O)CSCC(=O)Nc2cccc(C)c2)c(=O)[nH]c1=O returned C8 TRAIL sens -12.
COCCN(C(=O)CNC(=O)c1cccs1)C(C(=O)NC1CCCCC1)c1ccco1 (stereo not given) was read as PKD1 inh -8, FLuc act counter 1.1, FLuc inhib CS -10, PPC-1+TRAIL kill 5, C8 TRAIL sens 7 and Wee1 stabilizer -1.
For c1ccc(-c2noc(-c3ccc4c(c3)OCO4)n2)nc1 the results were PKD1 inh 7, FLuc act counter 0.1, FLuc inhib CS 94*, PPC-1+TRAIL kill 87*, C8 TRAIL sens 85*, Wee1 stabilizer -4 and PPC-1 tox 88*.
COc1ccc(C(CNC(=O)c2cccc(NS(=O)(=O)c3ccc(C)c(F)c3)c2)N2CCOCC2)cc1 (stereo not given) was read as C8 TRAIL sens -3.
`COCC(C)n1c(C)cc(C(=O)COC(=O)c2cnc(Cl)c(Cl)c2)c1C` (stereo not given) gave C8 TRAIL sens 11.
`CCCCc1nc2cc(C(=O)NC3CCOC(C)(C)C3)ccc2o1` (stereo not given) gave C8 TRAIL sens 4.
CCCCCCCCCCn1c2c(c(=N)c3c1CCC3)CCC2 was read as PKD1 inh 12, FLuc act counter 1.1, FLuc inhib CS -6, PPC-1+TRAIL kill 56*, C8 TRAIL sens 79*, Wee1 stabilizer -2 and PPC-1 tox 54*.
For Cc1cccc(-n2ncc3c(N4CCOCC4)ncnc32)c1 the results were PKD1 inh -12, FLuc act counter 0.1, FLuc inhib CS 94*, PPC-1+TRAIL kill 79*, C8 TRAIL sens 84*, Wee1 stabilizer -4 and PPC-1 tox 78*.
`CC1Cn2c(nc3sc4c(c3c2=O)CC(C)(C)OC4)N1CCO` (stereo not given) gave C8 TRAIL sens -4.
`COc1ccc(OCC(=O)Nc2ccc3c(c2)CCC3)cc1` gave C8 TRAIL sens -3.
For CCCCSc1nsc(NC(C)=O)n1 the results were PKD1 inh 9, FLuc act counter 0.9, FLuc inhib CS 6, PPC-1+TRAIL kill 13, C8 TRAIL sens 7 and Wee1 stabilizer 1.
COc1ccc2[nH]c3c(=O)n(CCCCC(=O)NCCC(C)C)c(=S)[nH]c3c2c1 was read as PKD1 inh 2, FLuc act counter 1.1, FLuc inhib CS -5, PPC-1+TRAIL kill 18, C8 TRAIL sens -9 and Wee1 stabilizer 2.
`CCOc1ccc(C(=O)Nc2cccc(C)n2)cc1` gave PKD1 inh 1, FLuc act counter 0.2, FLuc inhib CS 79*, PPC-1+TRAIL kill 51*, C8 TRAIL sens 57*, Wee1 stabilizer 1 and PPC-1 tox 52*.
For N/C(=N\OC(=O)C12CC3CC(CC(C3)C1)C2)c1cccnc1 the results were PKD1 inh -14, FLuc act counter 0.7, FLuc inhib CS 27, PPC-1+TRAIL kill 5, C8 TRAIL sens 9 and Wee1 stabilizer 0.
Screening CCOC(=O)c1cccc(NC(=O)c2c(NCc3ccccc3)[nH]c(=O)[nH]c2=O)c1 returned C8 TRAIL sens 9.
